Consider 5 compounds from ChEMBL document CHEMBL1141647, “Novel ofloxacin derivatives: synthesis, antimycobacterial and toxicological evaluation” (Bioorg Med Chem Lett, 2008).

For data set [1], the target named is DNA gyrase subunit A (Mycolicibacterium smegmatis, UniProt Q59556). In words: Inhibition of Mycobacterium smegmatis DNA gyrase. In a few lines: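 Inhibition of DNA supercoiling by M. smegmatis (MC²) gyrase, run under standard assay conditions. Varying compound amounts were tested against a fixed amount of enzyme, and IC50 was derived from that series. Relaxed circular DNA served as marker, 5% DMSO as solvent control, and moxifloxacin at 5 µg/mL as positive control.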

For data set [2], the system named is Mus musculus. The data set is described as follows: Phototoxic effect in mouse assessed as ear thickness at 140 mg/kg administered before UV light exposure relative to control. The data set is classed as ADME, organism-based. More on the design: dose 140 mg/kg. The conditions noted are these: in vivo. The essentials: (§1)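 Mice dosed at 140 mg/kg and exposed to UV immediately after dosing. Irradiation ended at 4 h. Ear thickness (mm) was measured at 0 (pre-dose), 4, 24, 48, 72 and 96 h, left and right ears averaged, mean ± SEM. Comparison was against vehicle controls (0.5% aqueous sodium carboxymethylcellulose, 10 mL/kg) and against the 0 h reading.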

In data set [3] the test system is Mus musculus. In words: Phototoxic effect in UV light irradiated mouse assessed as ear thickness at 140 mg/kg, after 4 hrs relative to control. The data set is classed as ADME, organism-based. Also noted: dose 140 mg/kg. The conditions noted are these: in vivo. In a few lines: as §1
The subject of data set [4] is Mus musculus. In words: Phototoxic effect in UV light irradiated mouse assessed as ear thickness at 140 mg/kg, after 24 hrs relative to control. The class given is ADME, organism-based. Also noted: dose 140 mg/kg. The conditions noted are these: in vivo. The essentials:
as §1

In data set [5] the test system is Mus musculus. The data set is described as follows: Phototoxic effect in UV light irradiated mouse assessed as ear thickness at 140 mg/kg, after 48 hrs relative to control. The class given is ADME, organism-based. Also noted: dose 140 mg/kg. As to conditions: in vivo. In a few lines:
as §1

The test system of data set [6] is Mus musculus. In words: Phototoxic effect in UV light irradiated mouse assessed as ear thickness at 140 mg/kg, after 72 hrs relative to control. The class given is ADME, organism-based. Also noted: dose 140 mg/kg. As to conditions: in vivo. The essentials: as §1
In data set [7] the test system is Mus musculus. The data set is described as follows: Phototoxic effect in UV light irradiated mouse assessed as ear thickness at 140 mg/kg, after 96 hrs relative to control. The class given is ADME, organism-based. More on the design: dose 140 mg/kg. As to conditions: in vivo. In a few lines: as §1
In data set [8] the test system is Mus musculus. The data set is described as follows: Phototoxic effect in mouse assessed as number of mouse bearing erythema at 140 mg/kg administered before UV light exposure relative to control. The class given is ADME, organism-based. More on the design: dose 140 mg/kg. As to conditions: in vivo. In a few lines: (§2)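 Mice received 140 mg/kg and were UV-irradiated immediately after dosing, irradiation ending at 4 h. Both ears were scored for erythema at 0, 4, 24, 48, 72 and 96 h, counted as the number of mice with erythema. Vehicle control was 0.5% aqueous sodium carboxymethylcellulose at 10 mL/kg.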

Data set [9] concerns Mus musculus. In words: Phototoxic effect in UV light irradiated mouse assessed as number of mouse bearing erythema at 140 mg/kg, after 4 hrs relative to control. The class given is ADME, organism-based. More on the design: dose 140 mg/kg. As to conditions: in vivo. In a few lines: as §2
Data set [10] deals with Mus musculus. The data set is described as follows: Phototoxic effect in UV light irradiated mouse assessed as number of mouse bearing erythema at 140 mg/kg, after 24 hrs relative to control. More on the design: dose 140 mg/kg. The data set is classed as ADME, organism-based. As to conditions: in vivo. The essentials:
as §2

In data set [11] the test system is Mus musculus. The data set is described as follows: Phototoxic effect in UV light irradiated mouse assessed as number of mouse bearing erythema at 140 mg/kg, after 48 hrs relative to control. The class given is ADME, organism-based. More on the design: dose 140 mg/kg. As to conditions: in vivo. The essentials:
as §2

The test system of data set [12] is Mus musculus. In words: Phototoxic effect in UV light irradiated mouse assessed as number of mouse bearing erythema at 140 mg/kg, after 72 hrs relative to control. The data set is classed as ADME, organism-based. Also noted: dose 140 mg/kg. The conditions noted are these: in vivo. The essentials: as §2
The subject of data set [13] is Mus musculus. In words: Phototoxic effect in UV light irradiated mouse assessed as number of mouse bearing erythema at 140 mg/kg, after 96 hrs relative to control. The class given is ADME, organism-based. More on the design: dose 140 mg/kg. The conditions noted are these: in vivo. The essentials:
as §2

Data set [14] has as its system Vero. The data set is described as follows: Cytotoxicity against african green monkey Vero cells after 72 hrs by MTT assay. The class given is cell-based. As to conditions: Chlorocebus sabaeus. In a few lines: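 Vero cells exposed for 72 h; tested up to 62.5 µg/mL. Viability was read as cellular conversion of MTT to formazan, and IC50 was reported in µM.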
The subject of data set [15] is Mycobacterium tuberculosis. In words: Antimycobacterial activity against Mycobacterium tuberculosis H37Rv by agar dilution method. The data set is classed as functional. The essentials:
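MIC99 was taken as the lowest concentration giving complete inhibition of bacterial growth.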

In data set [16] the test system is Mycolicibacterium smegmatis. In words: Antimycobacterial activity against Mycobacterium smegmatis ATCC 14468 by agar dilution method. The data set is classed as functional. The essentials: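 MC² (M. smegmatis) growth inhibition; MIC99 taken as the lowest concentration giving complete inhibition of bacterial growth, in µM.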
In general terms: In agar dilution the substance is mixed into plates at graded concentrations.

Data set [17] has as its system Mycobacterium tuberculosis. The data set is described as follows: Antimycobacterial activity against Mycobacterium tuberculosis ATCC 35801 infected CD1 mouse spleen assessed as viable organisms at 50 mg/kg, ip after 35 days relative to control. The data set is classed as functional. The conditions noted are these: route intraperitoneal. In a few lines:
(§3)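 CD-1 mice infected intravenously with M. tuberculosis ATCC 35801; intraperitoneal treatment started 10 days after inoculation and continued for 10 days. At 35 days postinfection, spleens and right lungs were removed aseptically and viable organisms counted (log CFU). Counts were compared with vehicle-treated controls.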

For data set [18], the system named is Mycobacterium tuberculosis. The data set is described as follows: Antimycobacterial activity against Mycobacterium tuberculosis ATCC 35801 infected CD1 mouse lungs assessed as viable organisms at 50 mg/kg, ip after 35 days relative to control. The class given is functional. The conditions noted are these: route intraperitoneal. In a few lines:
as §3

The subject of data set [19] is Mycobacterium tuberculosis. In words: Antimycobacterial activity against Mycobacterium tuberculosis ATCC 35801 infected CD1 mouse lungs assessed as viable organisms at 25 mg/kg, ip after 35 days relative to control. The data set is classed as functional. The conditions noted are these: route intraperitoneal. In a few lines: as §3
Data set [20] has as its system Mycobacterium tuberculosis. In words: Antimycobacterial activity against Mycobacterium tuberculosis ATCC 35801 infected CD1 mouse spleen assessed as viable organisms at 25 mg/kg, ip after 35 days relative to control. The class given is functional. As to conditions: route intraperitoneal. The essentials:
as §3

Values after ≈ are worked out from the molar mass of the structure shown.

One may read the IC50 as the concentration that inhibits the measured activity by half. One may read the MIC99 as the lowest concentration that inhibits either 99% of growth or 99% of the strains tested, depending on the study.

Sequence of DNA gyrase subunit A (Q59556 whole entry): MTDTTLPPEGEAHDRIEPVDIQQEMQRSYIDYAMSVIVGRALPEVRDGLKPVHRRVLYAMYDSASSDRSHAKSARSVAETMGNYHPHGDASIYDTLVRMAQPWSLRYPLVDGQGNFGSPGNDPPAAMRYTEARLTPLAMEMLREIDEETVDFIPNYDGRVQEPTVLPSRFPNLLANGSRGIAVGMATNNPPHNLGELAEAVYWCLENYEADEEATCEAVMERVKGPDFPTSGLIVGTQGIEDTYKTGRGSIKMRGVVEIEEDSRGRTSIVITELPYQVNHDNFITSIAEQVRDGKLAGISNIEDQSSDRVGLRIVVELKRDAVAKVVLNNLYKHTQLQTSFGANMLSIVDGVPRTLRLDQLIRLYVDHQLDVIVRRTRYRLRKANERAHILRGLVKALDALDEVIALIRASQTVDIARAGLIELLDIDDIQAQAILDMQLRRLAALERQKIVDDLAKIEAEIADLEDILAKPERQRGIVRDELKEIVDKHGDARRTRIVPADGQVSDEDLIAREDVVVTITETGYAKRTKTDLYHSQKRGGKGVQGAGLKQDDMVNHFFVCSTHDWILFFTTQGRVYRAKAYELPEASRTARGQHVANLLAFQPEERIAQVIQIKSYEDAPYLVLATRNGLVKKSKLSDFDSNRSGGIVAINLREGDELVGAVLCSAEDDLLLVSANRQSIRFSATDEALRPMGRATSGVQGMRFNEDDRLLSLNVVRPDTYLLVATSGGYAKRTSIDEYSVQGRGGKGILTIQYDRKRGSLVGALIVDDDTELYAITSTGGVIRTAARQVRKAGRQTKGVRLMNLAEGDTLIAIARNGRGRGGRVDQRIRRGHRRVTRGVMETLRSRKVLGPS

In the case of `CC1COc2c(N3CCN(C(c4ccccc4)c4ccc(Cl)cc4)CC3)c(F)c([N+](=O)[O-])c3c(=O)c(C(=O)O)cn1c23` (configuration not stated), the results for the IC50 in [1] and in data set [14] were 16.9 µM and 105 µM, respectively. Also, the Activity is listed as 0.28 mm in data set [2]; 0.28 mm in [3]; 0.28 mm in data set [4]; 0.29 mm in [5]; 0.29 mm in data set [6]; 0.31 mm in [7]. For the same compound, the Activity entry in data set [8], in data set [9], in data set [10], in data set [11], in data set [12] and in data set [13] was “Non-toxic” in each case. Also, the MIC99 is 2.63 µM (≈ 1.56 µg/mL) in data set [15] and 0.66 µM (≈ 0.391 µg/mL) in data set [16].

For `CC1COc2c(N3CCSCC3)c(F)c([N+](=O)[O-])c3c(=O)c(C(=O)O)cn1c23` (configuration not stated), the IC50 in [1] is 122 µM; in data set [14], 153 µM. Besides, the Activity was 0.25 mm in data set [2]; 0.28 mm in [3]; 0.29 mm in data set [4]; 0.29 mm in data set [5]; 0.28 mm in data set [6]; 0.28 mm in [7]. Further, the Activity entry in data set [8], in data set [9], in data set [10], in data set [11], in data set [12] and in data set [13] was “Non-toxic” each time. In addition, the MIC99 in data set [15] and in [16] was 1.91 µM (≈ 0.782 µg/mL) in each case.

Consider `CC1COc2c(N3CCn4cc(C(=O)O)nc4C3)c(F)c([N+](=O)[O-])c3c(=O)c(C(=O)O)cn1c23` (configuration not stated), for which the figures for the Log10 cfu in data set [17] and in [18] were 6.11 and 6.08, respectively. In data set [14], this compound showed an IC50 of 132 µM. For the same compound, the results for the MIC99 in data set [15] and in [16] were 0.19 µM (≈ 0.0899 µg/mL) and 6.61 µM (≈ 3.13 µg/mL), respectively.

As to `NNC(=O)c1ccncc1` [ISONIAZID], the Log10 cfu in data set [19] came to 5.86; in data set [20], 4.71. In data set [14], this compound yielded an IC50 greater than 456 µM. Further, the MIC99 in data set [15] worked out at 0.36 µM (≈ 0.0494 µg/mL); in data set [16], 45.6 µM (≈ 6.25 µg/mL).

On to `CC1COc2c(N3CCN(C)CC3)c(F)cc3c(=O)c(C(=O)O)cn1c23` (configuration not stated) [OFLOXACIN], for which the figures for the Log10 cfu in data set [17] and in [18] were 7.61 and 6.61, respectively. The IC50 in data set [14] was greater than 155 µM. Further, the MIC99 in data set [15] and in data set [16] was 2.16 µM (≈ 0.781 µg/mL) in each case.
